# High-throughput results: PubChem BioAssay, several laboratories
# Rows were chosen to be rich in hits. Some 1.8% of all compounds tested hit in one or more screens of this group.
# iPSC survival up: enhancers of single-cell hiPSC survival, primary screen, ATPlite luminescence. 100% = ROCK inhibitor wells, 0% = DMSO. survival enhancement, % at 20 µM. hit rate 0.044% among 360,000; in the data active = survival enhancement above about 18%;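 note: cells exposed to compounds for 16 hours before the ATP read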
# eLon inh: inhibitors of E. coli Lon protease, primary screen, biochemical, fluorescence polarization; P0A9M0; purified E. coli Lon protease; inhibition, % at 7.94 µM; hit rate 0.42% among 360,000; AID 602123, 2011; in the data active = inhibition above about 13%, passing the limit was not always enough
# SKN-1 block: suppressors of acrylamide-induced Pgst-4::GFP reporter in worms, primary screen, SKN-1 inhibitor project, whole organism, uHTS, GFP/RFP fluorescence ratio, strain VP596 | C. elegans VP596 Pgst-4::GFP/RFP ratio, 24 h | inhibition, % at 21.8 µM | hit rate 0.49% among 360,000 | AID 624304, 2012;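 active = interference check ratio from 0.5 to 1.5 plus GFP to RFP signal ratio inhibition reaching or exceeding a fixed threshold, cut at about 30% in these data, passing the limit was not always enough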
# MT1-MMP act inh: blockers of MT1-MMP proenzyme processing, primary screen, HT1080 RFP-PRO-GFP cells, GFP/RFP fluorescence. Matrix metalloproteinase-14 (Homo sapiens), P50281. GFP/RFP ratio fluorescence, overnight; percent of plate control window, DMSO zero. GFP/RFP ratio change, % at 20 µM. hit rate 0.061% among 360,000;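 active = GFP/RFP ratio change of at least 30% with cell ATP level not reduced by more than half and red fluorescence within 50% of control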
#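 Assay system: HT1080 RFP-PRO-GFP cells. Benchmarks: DMSO vehicle wells and RFP-L50D-GFP reporter cell wells. Times: overnight cell settling, then overnight compound exposure, 37 °C, 5% CO2. Compound: 20 µM single dose, 1% DMSO. Read-out basis: GFP/RFP fluorescence ratio.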
# PREPL inhibitor: PREPL enzyme inhibitors, primary screen, biochemical, fluorescence polarization; AID 2751, 2010; hit rate 0.68% among 320,000; inhibition, % at 5.96 µM; Prolyl endopeptidase-like (Homo sapiens), Q4J6C6; recombinant PREPL, fluorescence polarization activity-based probe; in the data active = inhibition above about 43%
# Target sequence (Q4J6C6 whole entry, looked up): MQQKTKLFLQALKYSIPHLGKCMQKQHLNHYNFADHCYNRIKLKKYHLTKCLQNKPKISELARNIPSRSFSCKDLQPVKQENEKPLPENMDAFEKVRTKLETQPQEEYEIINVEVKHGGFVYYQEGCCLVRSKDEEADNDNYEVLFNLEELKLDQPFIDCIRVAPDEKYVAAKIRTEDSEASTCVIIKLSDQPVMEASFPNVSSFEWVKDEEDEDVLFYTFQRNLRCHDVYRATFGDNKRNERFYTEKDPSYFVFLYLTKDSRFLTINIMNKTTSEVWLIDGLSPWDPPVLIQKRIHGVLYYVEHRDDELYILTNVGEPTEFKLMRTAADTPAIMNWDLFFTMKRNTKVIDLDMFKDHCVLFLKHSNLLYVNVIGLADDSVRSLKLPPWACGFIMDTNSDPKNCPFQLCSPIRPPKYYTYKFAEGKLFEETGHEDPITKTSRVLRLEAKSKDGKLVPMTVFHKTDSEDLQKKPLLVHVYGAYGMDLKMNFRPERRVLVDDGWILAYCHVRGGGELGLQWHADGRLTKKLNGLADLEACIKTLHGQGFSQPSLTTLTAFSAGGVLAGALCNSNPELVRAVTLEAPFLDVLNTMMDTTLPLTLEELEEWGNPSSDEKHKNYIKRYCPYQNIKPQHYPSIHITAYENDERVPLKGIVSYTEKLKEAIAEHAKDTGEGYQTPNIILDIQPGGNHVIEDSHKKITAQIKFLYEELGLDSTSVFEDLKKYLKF
# Tb MetRS inh: T. brucei MetRS inhibitors, primary screen, biochemical, luminescence. methionyl-tRNA synthetase (Trypanosoma brucei brucei). purified T. brucei MetRS, ATP depletion, Kinase-Glo luminescence. inhibition, % at 11.9 µM. hit rate 0.4% among 360,000. AID 624268, 2012;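 active = inhibition above a per-plate cutoff of the control wells' mean inhibition plus 3 SD, cut at about 5.5% in these data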
#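 Dosing: 11.9 µM single point; system: parasite MetRS enzyme; technique: luminescence of leftover ATP; times: 15 min enzyme-compound preincubation, 2 h reaction, 10 min detection, 25 °C; replicates: each compound tested once; read-out basis: percent inhibition relative to median high and low control wells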
# A number is an active result; - = inactive; . = no result shown; ! = a repeat was not active.
SMILES,iPSC survival up,eLon inh,SKN-1 block,MT1-MMP act inh,PREPL inhibitor,Tb MetRS inh
COc1ccc(C2C(C(=O)c3cccs3)=C(O)C(=O)N2c2nncs2)cc1 (centres undefined),-,62,-,-,-,-
c1ccc(-c2cnc(-c3ccccc3)nn2)cc1,-,-,52.1,-,-,-
CCCCOC(=O)c1ccc(NC(C)=O)cc1,-,-,-,-,-,-
COC(=O)CCC(=O)OC1(C)C(=O)C2=CN(CCCCO)C(c3ccc(OC)cc3)=CC2=C(Br)C1=O (centres undefined),.,.,.,.,55.3,.
CCCCOC(=O)c1ccc(NC(=O)/C=C/c2cccs2)cc1,-,-,37.4,-,-,-
COc1ccc(CNc2ncnc3cc(Cl)ccc23)cc1,-,-,-,-,-,-
COc1ccc(/C=C2\SC(=O)N(CC(=O)Nc3ccccc3O)C2=O)cc1OC,-,-,35,-,.,-
Cc1cc(N(C)C)ccc1N=Nc1ccc(N)cc1,-,-,96.8,-,-,-
COc1ccc(-c2coc3c(C(=O)NCC4CCOCC4)cccc23)c(C)c1,-,-,-,-,.,-
CCn1c(Cc2ccccc2)nnc1SCC(=O)c1c(N)n(C2CC2)c(=O)[nH]c1=O,-,-,-,-,-,-
CN(C)c1ccc(N=Cc2ccco2)cc1,-,-,-,-,-,-
COc1ccc(/C=N/NC(=O)c2[nH]ncc2Br)c(OC)c1,-,-,-,-,-,-
COc1cccc(CNC(=O)CSc2nnc3c(n2)[nH]c2ccc(OC)cc23)c1,-,-,-,-,-,-
CN(c1ccccc1)S(=O)(=O)c1cccc(NC(=O)CN2C(=O)NC3(CCCCC3)C2=O)c1,-,-,-,-,68,-
O=C(Nc1ccc2c(c1)CN(C(=O)Nc1ccc(F)cc1)CC2)c1ccccn1,-,-,38,-,.,-
CN(N=Nc1cccc([N+](=O)[O-])c1)c1ccccc1,-,-,48.0,-,-,-
Oc1ccc(C=NNC(=S)Nc2ccccc2)nc1,-,-,44.6,-,.,-
COc1ccc(CCNC(=O)COC(=O)CCC(=O)c2ccc(F)cc2)cc1,-,-,-,-,-,-
COCC(C)NC(=O)C(C)N1c2cccc3cccc(c23)S1(=O)=O (centres undefined),-,-,-,-,-,-
CN1C(=O)/C(=C/c2cn(CC(=O)N3CCCCC3)c3ccccc23)c2ccccc21,.,.,.,.,44.6,.
CSc1cc(-c2ccco2)oc1C(=O)c1ccco1,-,-,35.7,-,-,-
COc1ccc(-c2cc(C(=O)Nc3c(C)n(C)n(-c4ccccc4)c3=O)c3ccccc3n2)c(OC)c1,-,-,36,-,-,-
CCOc1cc(-c2cc(-c3ccc(C)cc3)nc(N)c2C#N)ccc1O,-,-,-,-,-,-
O=C(c1ccc(S(=O)(=O)NCc2ccco2)cc1)N1CCN(c2ccc(F)cc2)CC1,-,-,33,-,-,-
CSc1c(C#N)c(N)c(C#N)c2c1COC(C)(C)C2,-,-,41,-,-,-
SMILES,iPSC survival up,eLon inh,SKN-1 block,MT1-MMP act inh,PREPL inhibitor,Tb MetRS inh
CC(OC(=O)c1cccc(S(=O)(=O)N2CCN(C)CC2)c1)C(=O)Nc1ccc(C(N)=O)cc1 (centres undefined),20.7,-,-,-,-,-
CCCNC(=O)C1(C)CCCN(CC(=O)c2ccc3c(c2)OCCO3)C1 (centres undefined),-,-,-,-,.,-
CCCCc1ncc(CN2CCC(n3nccc3NC(=O)C(OC)c3ccccc3)CC2)[nH]1 (centres undefined),-,-,-,-,-,-
CCOc1ccc(-c2nn(-c3ccccc3)cc2/C=C(\C#N)S(=O)(=O)c2ccccc2)cc1C,-,-,41.5,-,-,-
CCn1c2ccccc2c2cc(/C=N/NC(=O)c3cccc(C)c3)ccc21,-,-,45.1,-,-,-
CCOc1cc(/C=C(\C#N)c2[nH]nc(N)c2C#N)ccc1O,-,-,-,-,52,-
COc1ccc(S(=O)(=O)Nc2cc3c4c(oc3c3ccccc23)CC(C)(C)CC4=O)cc1,-,-,35,-,-,-
CC(=O)Oc1ccc2c(c1)O/C(=C\c1ccncc1)C2=O,-,79,-,-,-,-
c1ccc(-c2cnc(-c3ccccn3)nn2)cc1,-,-,-,-,-,-
O=C(Nc1csc([N+](=O)[O-])c1)Nc1c(Cl)cccc1Cl,-,-,-,.,-,-
CC(O)CC(=O)OC[C@]12CC[C@H]3[C@@](C)(CC[C@H]4C(C)(C)CCC[C@]34C)[C@@H]1CC(C1=CC(=O)OC1O)O2 (some centres undefined),-,-,-,-,.,-
CN1/C(=C/C(=O)CSc2ccccc2C(=O)O)C(C)(C)c2ccccc21,-,-,35.7,-,-,-
Cc1[nH]c2ccccc2c1SCc1ccccc1,-,-,39.7,-,-,-
O=C(Nc1nc2c(s1)CCc1ccccc1-2)c1ccco1,-,-,41,-,-,-
CCn1c2ccc(F)cc2c2nc3ccccc3nc21,-,-,40,-,-,-
COc1ccc(CC(=O)N2CCN(S(=O)(=O)c3ccc(Cl)s3)CC2)cc1,-,-,-,-,-,-
COc1cc(NC(=O)CCNS(=O)(=O)c2cc(Br)cnc2N)cc(OC)c1,-,-,-,-,-,-
Cc1ccsc1C(=O)OC1CCOC1=O (centres undefined),-,-,-,-,-,-
CCOC(=O)C1=C(Nc2ccccc2)CC(C)(O)C(C(=O)OCC)C1c1ccc(Cl)cc1 (centres undefined),-,-,44!,-,-,-
c1ccc2c(Nc3nc(N4CCOCC4)c4ccccc4n3)cccc2c1,-,-,-,-,53,-
CC(C)C(=O)OCC(=O)NCc1ccccc1Cl,-,-,-,-,-,-
Cc1cccc(N2C(=O)c3cccc4c(N5CCCCC5)c([N+](=O)[O-])cc(c34)C2=O)c1C,-,-,-,-,-,-
CC(C)C[C@H]1COc2cccc(N(C)CCO)c2S(=O)(=O)N1,-,-,-,-,.,-
Cc1ccc(NC(=O)COc2ccc(N(C)S(=O)(=O)c3ccc(F)cc3)cc2)cc1,-,-,-,-,-,-
OC(c1ccccc1)c1ncc(-c2ccccc2Cl)[nH]1 (centres undefined),-,-,-,-,.,-
CCOc1ccc(C(=O)CN2C(=O)NC3(CCCCCC3)C2=O)cc1,-,-,-,-,-,-
Cc1nn2cc(-c3ccc(Cl)cc3)nc2s1,-,-,45.1,-,-,-
CC(=O)Nc1sc(/C(C#N)=C\c2cccc(Cl)c2)nc1-c1ccc(C)cc1,-,-,35,-,-,-
Cc1ccc(CCN2CC(C(=O)NCCCN3CCCCCC3)CC2=O)cc1 (centres undefined),21.7,-,-,-,-,-
